Measured values: ChEMBL document CHEMBL4406822, “Neuroactive Steroid N-Methyl-d-aspartate Receptor Positive Allosteric Modulators: Synthesis, SAR, and Pharmacological Activity” (J Med Chem, 2019)
Active and inactive are the calls of the source. The rule behind the calls is not given here.

Key:
[1] = Stability in human liver microsomes; format: ADME, Microsome; settings: read-out: Stability
[2] = target: T1, Glutamate NMDA receptor; GRIN1/GRIN2B (Homo sapiens, UniProt Q05586+Q13224); assay: Positive allosteric modulation of recombinant human GluN1/GluN2B receptor stably expressed in HEK293 cells assessed as increase in glycine/L-glutamate-induced channel current at -70 mV holding potential by IonWork whole cell patch clamp method relative to control
[3] = Stability in rat liver microsomes; format: ADME, Microsome; settings: read-out: Stability
[4] = target: T1, Glutamate NMDA receptor; GRIN1/GRIN2B; assay: Positive allosteric modulation of recombinant human GluN1/GluN2B receptor stably expressed in HEK293 cells assessed as increase in glycine/L-glutamate-induced channel current at -70 mV holding potential by IonWork […] method; format: cell-based
Procedure, shortened: (§1)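 Stable HEK293 lines expressing GluN1/GluN2A or GluN1/GluN2B, measured by automated whole-cell patch clamp (Ionworks Barracuda). Cells were held at -70 mV and stepped to -45 mV during agonist application (EC20 L-glutamate plus 50 µM glycine). The test article was first pre-applied alone for 5 min, then co-applied with agonist to record potentiation. Concentration-response percent potentiation gave EC50 and Emax.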

[5] = target: T2, Glutamate NMDA receptor; GRIN1/GRIN2A (Homo sapiens, UniProt Q05586+Q12879); assay: Positive allosteric modulation of recombinant human GluN1/GluN2A receptor stably expressed in HEK293 cells assessed as increase in glycine/L-glutamate-induced channel current at -70 mV holding potential by IonWork […] method; format: cell-based; procedure, shortened: as §1
[6] = target: T2, Glutamate NMDA receptor; GRIN1/GRIN2A; assay: Positive allosteric modulation of recombinant human GluN1/GluN2A receptor stably expressed in HEK293 cells assessed as increase in glycine/L-glutamate-induced channel current at -70 mV holding potential by IonWork […] method relative to control; format: cell-based; procedure, shortened: as §1
[7] = Clearance in iv dosed rat; format: ADME, organism-based; settings: in vivo
[8] = Volume of distribution at steady state in rat; format: ADME; settings: in vivo, read-out: Vdss
[9] = Oral bioavailability in rat; format: ADME, organism-based; settings: in vivo
[10] = Half life in rat; format: ADME; settings: in vivo
[11] = Ratio of drug level in Sprague-Dawley rat brain to plasma at 2.5 mg/kg, iv measured after 1 hr; format: ADME, organism-based; settings: brain and plasma, read-out: BPR
[12] = target: T1, Glutamate NMDA receptor; GRIN1/GRIN2B; assay: Potency index, ratio of 24(S)-hydroxycholesterol EC50 to test compound EC50 for positive allosteric modulation of recombinant human GluN1/GluN2B receptor stably expressed in HEK293 cells; format: cell-based
[13] = Ratio of drug level in Sprague-Dawley rat brain to plasma at 10 mg/kg, ip measured after 1 hr; format: ADME, organism-based; settings: brain and plasma, read-out: BPR
[14] = target: T2, Glutamate NMDA receptor; GRIN1/GRIN2A; assay: Potency index, ratio of 24(S)-hydroxycholesterol EC50 to test compound EC50 for positive allosteric modulation of recombinant human GluN1/GluN2A receptor stably expressed in HEK293 cells; format: cell-based
Hippocampus [15] = assay: Induction of synaptic plasticity in postnatal 120 to 150 day rat brain hippocampal slice assessed as stimulation of theta burst stimulaiton-induced field potential potentiation at 1 uM treated 20 mins prior to theta burst stimulation and measured after 60 mins by electrophysiological method; format: functional, tissue-based
Hippocampus [16] = assay: Induction of synaptic plasticity in postnatal 60 to 90 day rat brain hippocampal slice assessed as change in theta burst stimulaiton-induced field potential potentiation at 1 uM treated 20 mins prior to theta burst stimulation by electrophysiological method; format: functional, tissue-based

C[C@H](O)CC[C@@H](C)[C@H]1CC[C@H]2[C@@H]3CC=C4C[C@@](C)(O)CC[C@]4(C)[C@H]3CC[C@]12C
microsomal CLint [1]: < 10 µL/min/mg
Emax [2]: 50%
microsomal CLint [3]: 56 µL/min/mg
EC50 [4]: 3000 nM
EC50 [5]: > 10000 nM

C[C@H](CC[C@@H](O)C1CCC1)[C@H]1CC[C@H]2[C@@H]3CC=C4C[C@@](C)(O)CC[C@]4(C)[C@H]3CC[C@]12C
microsomal CLint [1]: < 10 µL/min/mg
Emax [6]: 250%
Emax [2]: 410%
microsomal CLint [3]: 25 µL/min/mg
clearance [7]: 88.3 mL/min/kg
Vd [8]: 2.9 L/kg
EC50 [4]: 270 nM
bioavailability [9]: 18%
EC50 [5]: 270 nM
half-life [10]: 0.84 h

CC(C)(O)CCC[C@H]1CC[C@H]2[C@@H]3CC=C4C[C@@](C)(O)CC[C@]4(C)[C@H]3CC[C@]12C
Emax [6]: 120%
Emax [2]: 120%
EC50 [4]: 160 nM
EC50 [5]: 550 nM

C[C@H](CC[C@@H](O)C(F)(F)F)[C@H]1CC[C@H]2[C@@H]3CC=C4C[C@@](C)(O)CC[C@]4(C)[C@H]3CC[C@]12C
microsomal CLint [1]: 3 µL/min/mg
Emax [6]: 150%
Emax [2]: 230%
microsomal CLint [3]: 9 µL/min/mg
clearance [7]: 31.7 mL/min/kg
Kp at 1 h [11]: 1
Vd [8]: 2.8 L/kg
EC50 [4]: 310 nM
bioavailability [9]: 70%
EC50 [5]: 30 nM
half-life [10]: 1.9 h

C[C@H](CCCC(C)(C)O)[C@H]1CC[C@H]2[C@@H]3CC=C4C[C@@H](O)CC[C@]4(C)[C@H]3CC[C@]12C
microsomal CLint [1]: 23 µL/min/mg
Emax [2]: 67%
microsomal CLint [3]: 31 µL/min/mg
clearance [7]: 41.7 mL/min/kg
Vd [8]: 1.2 L/kg
EC50 [4]: > 10000 nM
bioavailability [9]: 6%
EC50 [5]: > 10000 nM
half-life [10]: 0.38 h

C[C@H](CCC(C)(C)O)[C@H]1CC[C@H]2[C@@H]3CC=C4C[C@](C)(O)CC[C@]4(C)[C@H]3CC[C@]12C
Emax [2]: 160%
EC50 [4]: 3900 nM
EC50 [5]: > 10000 nM

CC[C@H](O)CC[C@@H](C)[C@H]1CC[C@H]2[C@@H]3CC=C4C[C@@](C)(O)CC[C@]4(C)[C@H]3CC[C@]12C
microsomal CLint [1]: 15 µL/min/mg
Emax [6]: 250%
Emax [2]: 160%
microsomal CLint [3]: 10 µL/min/mg
EC50 [4]: 84 nM
EC50 [5]: 100 nM

C[C@H](CC[C@H](O)C(F)(F)F)[C@H]1CC[C@H]2[C@@H]3CC=C4C[C@@](C)(O)CC[C@]4(C)[C@H]3CC[C@]12C
microsomal CLint [1]: 4 µL/min/mg
Emax [6]: 260%
Emax [2]: 170%
microsomal CLint [3]: 12 µL/min/mg
EC50 [4]: 110 nM
EC50 [5]: 220 nM

CC(O)CC[C@@H](C)[C@H]1CC[C@H]2[C@@H]3CC=C4C[C@@H](O)CC[C@]4(C)[C@H]3CC[C@]12C (some centres undefined)
microsomal CLint [1]: 7 µL/min/mg
Emax [6]: 150%
Emax [2]: 180%
microsomal CLint [3]: 17 µL/min/mg
EC50 [4]: 140 nM
EC50 [5]: 320 nM

C[C@H](CCCO)[C@H]1CC[C@H]2[C@@H]3CC=C4C[C@@H](O)CC[C@]4(C)[C@H]3CC[C@]12C
microsomal CLint [1]: 13 µL/min/mg
Emax [6]: 290%
microsomal CLint [3]: 25 µL/min/mg
EC50 [4]: > 10000 nM
EC50 [5]: 3000 nM

C[C@H](CCC1(O)CC1)[C@H]1CC[C@H]2[C@@H]3CC=C4C[C@@](C)(O)CC[C@]4(C)[C@H]3CC[C@]12C
microsomal CLint [1]: 6 µL/min/mg
Emax [6]: 300%
Emax [2]: 180%
microsomal CLint [3]: 23 µL/min/mg
EC50 [4]: 410 nM
EC50 [5]: 80 nM

CC(C)[C@@H](O)CC[C@@H](C)[C@H]1CC[C@H]2[C@@H]3CC=C4C[C@@](C)(O)CC[C@]4(C)[C@H]3CC[C@]12C
Ratio EC50 [12]: > 10
microsomal CLint [1]: < 10 µL/min/mg
Emax [6]: 200%
Emax [2]: 230%
microsomal CLint [3]: 28 µL/min/mg
clearance [7]: 51.7 mL/min/kg
Vd [8]: 3.7 L/kg
EC50 [4]: 13 nM
bioavailability [9]: 15%
EC50 [5]: 33 nM
Kp at 1 h [13]: 1.3
Ratio EC50 [14]: 4
half-life [10]: 1.6 h

C[C@H](CC[C@@H](O)C1CC1)[C@H]1CC[C@H]2[C@@H]3CC=C4C[C@@](C)(O)CC[C@]4(C)[C@H]3CC[C@]12C
microsomal CLint [1]: 10 µL/min/mg
Emax [6]: 220%
Emax [2]: 280%
microsomal CLint [3]: 20 µL/min/mg
clearance [7]: 68.3 mL/min/kg
Vd [8]: 4.4 L/kg
EC50 [4]: 190 nM
EC50 [5]: 77 nM
Kp at 1 h [13]: 3.2
half-life [10]: 1.8 h

CC(C)[C@H](O)CC[C@@H](C)[C@H]1CC[C@H]2[C@@H]3CC=C4C[C@@](C)(O)CC[C@]4(C)[C@H]3CC[C@]12C
microsomal CLint [1]: < 10 µL/min/mg
Emax [6]: 200%
Emax [2]: 230%
microsomal CLint [3]: 11 µL/min/mg
clearance [7]: 38.3 mL/min/kg
Vd [8]: 3.1 L/kg
EC50 [4]: 190 nM
bioavailability [9]: 25%
EC50 [5]: 120 nM
Kp at 1 h [13]: 0.8
half-life [10]: 2.2 h

COC(C)(C)CC[C@@H](C)[C@H]1CC[C@H]2[C@@H]3CC=C4C[C@@](C)(O)CC[C@]4(C)[C@H]3CC[C@]12C
EC50 [4]: > 10000 nM
EC50 [5]: > 10000 nM

CC[C@@H](O)CC[C@@H](C)[C@H]1CC[C@H]2[C@@H]3CC=C4C[C@@](C)(O)CC[C@]4(C)[C@H]3CC[C@]12C
microsomal CLint [1]: < 10 µL/min/mg
Emax [6]: 220%
Emax [2]: 130%
microsomal CLint [3]: 25 µL/min/mg
EC50 [4]: 30 nM
EC50 [5]: 420 nM

C[C@@H](CCC(C)(C)O)[C@H]1CC[C@H]2[C@@H]3CC=C4C[C@@](C)(O)CC[C@]4(C)[C@H]3CC[C@]12C
EC50 [4]: > 10000 nM
EC50 [5]: > 10000 nM

C[C@@H]([C@H]1CC[C@H]2[C@@H]3CC=C4C[C@@H](O)CC[C@]4(C)[C@H]3CC[C@]12C)C(C)(C)O
microsomal CLint [1]: 6 µL/min/mg
microsomal CLint [3]: 48 µL/min/mg
EC50 [4]: > 10000 nM
EC50 [5]: > 10000 nM

C[C@H](CC[C@H](O)C1CCC1)[C@H]1CC[C@H]2[C@@H]3CC=C4C[C@@](C)(O)CC[C@]4(C)[C@H]3CC[C@]12C
microsomal CLint [1]: < 10 µL/min/mg
Emax [6]: 300%
Emax [2]: 530%
microsomal CLint [3]: 31 µL/min/mg
EC50 [4]: 120 nM
EC50 [5]: 120 nM

CC(C)[C@H](O)CC[C@@H](C)[C@H]1CC[C@H]2[C@@H]3CC=C4C[C@@H](O)CC[C@]4(C)[C@H]3CC[C@]12C
microsomal CLint [1]: 28 µL/min/mg
Emax [6]: 220%
Emax [2]: 140%
microsomal CLint [3]: 93 µL/min/mg
EC50 [4]: 55 nM
EC50 [5]: 37 nM

C[C@H](CCC1(O)CC1)[C@H]1CC[C@H]2[C@@H]3CC=C4C[C@@H](O)CC[C@]4(C)[C@H]3CC[C@]12C
microsomal CLint [1]: 10 µL/min/mg
Emax [6]: 280%
Emax [2]: 280%
microsomal CLint [3]: 35 µL/min/mg
EC50 [4]: 310 nM
EC50 [5]: 900 nM

C[C@H](CC(C)(C)O)[C@H]1CC[C@H]2[C@@H]3CC=C4C[C@@H](O)CC[C@]4(C)[C@H]3CC[C@]12C
microsomal CLint [1]: 18 µL/min/mg
microsomal CLint [3]: 63 µL/min/mg
EC50 [4]: > 10000 nM
EC50 [5]: > 10000 nM

C[C@H](CCC(C)(C)O)[C@H]1CC[C@H]2[C@@H]3CC=C4C[C@@H](O)CC[C@]4(C)[C@H]3CC[C@]12C
microsomal CLint [1]: 10 µL/min/mg
Emax [6]: 110%
Activity (Hippocampus [15]): Active
Emax [2]: 140%
microsomal CLint [3]: 30 µL/min/mg
Activity (Hippocampus [16]): inactive
EC50 [4]: 410 nM
EC50 [5]: 180 nM

C[C@H](CC[C@@H](C)O)[C@H]1CC[C@H]2[C@@H]3CC=C4C[C@@](C)(O)CC[C@]4(C)[C@H]3CC[C@]12C
microsomal CLint [1]: 11 µL/min/mg
microsomal CLint [3]: 67 µL/min/mg
EC50 [4]: > 10000 nM
EC50 [5]: > 10000 nM

C[C@H](CC[C@H](O)C1CC1)[C@H]1CC[C@H]2[C@@H]3CC=C4C[C@@](C)(O)CC[C@]4(C)[C@H]3CC[C@]12C
microsomal CLint [1]: < 10 µL/min/mg
Emax [6]: 230%
Emax [2]: 150%
microsomal CLint [3]: 28 µL/min/mg
EC50 [4]: 170 nM
EC50 [5]: 320 nM
